Results published in ChEMBL document CHEMBL1938334, “Quinoline tricyclic derivatives. Design, synthesis and evaluation of the antiviral activity of three new classes of RNA-dependent RNA polymerase inhibitors” (Bioorg Med Chem, 2011).

Assays:
[1] = Cytotoxicity against african green monkey Vero 76 cells after 48 to 96 hrs by crystal violet staining; assay type: cell-based; settings: chlorocebus sabaeus
Procedure, shortened: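 Vero-76 cells were seeded at 4×10^5 cells/mL in D-MEM with L-glutamine, kanamycin and 10% FBS, then exposed to serial compound dilutions at 37 °C, 5% CO2 for 48–96 h. Viability was read by crystal violet staining. 50% cytotoxic concentration by linear regression relative to untreated controls; mean of three independent determinations.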

[2] = Cytotoxicity against human CRL7065 cells after 96 hrs by MTT assay; assay type: cell-based, CRL-7065
Procedure, shortened: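 Foreskin fibroblasts seeded at 1×10^5 cells/mL in specific medium with 10% FCS and antibiotics; serial compound dilutions, 37 °C, 5% CO2, 96 h, under conditions allowing untreated controls at least three rounds of multiplication. MTT read-out; concentration reducing proliferation by 50% by linear regression versus untreated controls; three independent determinations.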

[3] = Cytotoxicity against BHK21 cells after 48 to 96 hrs by MTT assay; assay type: cell-based, Mesocricetus auratus, BHK-21; settings: hamster
Procedure, shortened: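 MDBK seeded at 6×10^5 and BHK at 1×10^6 cells/mL in MEM-Earle's with L-glutamine, 1 mM pyruvate, kanamycin, plus 10% horse serum (MDBK) or 10% FBS (BHK). Cells were grown at 37 °C, 5% CO2 with serial compound dilutions (DMSO stocks diluted in medium). Viability by MTT after 48–96 h. CC50 was taken by linear regression versus untreated controls; three independent determinations.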

[4] = Cytotoxicity against human MT4 cells after 96 hrs by MTT assay; assay type: cell-based
Procedure, shortened: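 Exponentially growing MT-4 cells seeded at 1×10^5 cells/mL in RPMI-1640 with 10% FBS, penicillin and streptomycin. Incubated with serial compound dilutions at 37 °C, 5% CO2 for 96 h; viability by MTT. CC50 by linear regression relative to untreated controls; mean of three independent determinations.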

[5] = test system: Human immunodeficiency virus 1; test: Antiviral activity against HIV1 3B infected in human MT4 cells assessed as inhibition of virus-induced cytopathogenicity after 4 days by MTT assay; assay type: functional, organism-based; settings: Human immunodeficiency virus 1, 3B, MT4, 96 h
Procedure, shortened: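 MT-4 cells (1×10^4 per well) were infected with HIV-1 IIIB at 100 CCID50, m.o.i. 0.01, together with serial compound dilutions. Viability was read by MTT after 4 days at 37 °C. EC50 was taken by linear regression versus untreated controls. Mean of three determinations.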

[6] = Antiviral activity against Bovine viral diarrhea virus 1-NADL infected in MDBK cells assessed as inhibition of virus-induced cytopathogenicity after 3 to 4 days by MTT assay; assay type: functional, cell-based; settings: Bovine viral diarrhea virus isolates and strains
Procedure, shortened: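 Host cells were seeded in 96-well plates at 3×10^4 cells/well (MDBK) or 5×10^4 cells/well (BHK-21) and grown to confluent monolayers overnight. They were infected at m.o.i. 0.01 in maintenance MEM with 0.5% inactivated FBS. Serial compound dilutions were added after 1 h. Viability was read by MTT after 3–4 days at 37 °C. EC50 was taken by linear regression against untreated controls. Mean of three determinations.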

HepG2 = test: Cytotoxicity against human HepG2 cells after 96 hrs by MTT assay; assay type: functional; settings: HepG2, 96 h
Procedure, shortened: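 Cells were seeded at 1×10^5 cells/mL: leukaemia/lymphoma lines in RPMI-1640, solid tumour and fibroblast lines in specific media, all with 10% FCS. Serial compound dilutions were applied for 96 h at 37 °C, 5% CO2, under conditions allowing controls at least three rounds of multiplication. Viability was read by MTT. CC50 by linear regression. Mean of three determinations.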

With `O=[N+]([O-])c1ccc(-c2nc3cc4cccnc4c(Cl)c3[nH]2)cc1` the CC50 [1] was > 100 µM, the CC50 at 96 h [2] was > 100 µM and the CC50 [3] was > 100 µM. The CC50 at 96 h [4] was > 100 µM, the EC50 [5] was > 100 µM and the EC50 [6] was 1.2 µM. The CC50 (HepG2) was 10.3 µM.
